Experimental data published in PubChem BioAssay.
Records with an inconclusive call do not appear.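 The calls were made as follows, unless noted: active = RAM network inhibition above 8.4% in each of two replicates, 3 SD over the compound average; inconclusive = above 8.4% inhibition in only one replicate; inactive = 8.4% inhibition or less in each replicate.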

How the values were obtained:
[1] = OD615 S. cerevisiae growth inhibition, permissive medium, pilot counter-assay, permissive growth control for S. cerevisiae lifespan shortening project (AID 705;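 active = growth inhibition above 25% in both replicates, a cutoff set 3 SD above the mean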); settings: OD615, 24 h, at 10 µM, active compounds read high
Procedure, shortened: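 Material: engineered DeaD yeast; compound dosing: one dose 10 µM, DMSO 0.25% final; measure: yeast growth inhibition indicated by reduced 24 h OD615; detection: OD615 turbidity read; incubation: cells pre-grown 4 h, then 24 h compound exposure, 30 °C humidified; medium: permissive synthetic complete medium with raffinose and galactose carbon sources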

[2] = Restrictive medium S. cerevisiae growth inhibition, OD615, pilot screen of yeast lifespan reduction project, restrictive growth control (AID 706;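 active = growth inhibition above a set limit, 3 SD over mean compound inhibition, in both replicates, cut at about 43% in these data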;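 also: modified DeaD lifespan yeast strain shifted to restrictive glucose medium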); settings: OD615, 48 h, at 10 µM, active compounds read high
Procedure, shortened: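 material = engineered S. cerevisiae DeaD strain | medium = glucose-based CSMM-D restrictive medium | times = 4 h pre-incubation, 48 h exposure at 30 °C | technique = OD615 absorbance reading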

[3] = viability gain of MRP-1-high H69AR cells under doxorubicin, pilot screen, MRP-1 activator project, CellTiter-Glo, duplicate (AID 807;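 active = viability increase at or above a cutoff of the median across tested compounds plus 3 SD, cut at about 8.5% in these data, passing the limit was not always enough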;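 also: compound pretreatment 18-22 h then 72 h combined with doxorubicin; 0% = doxorubicin alone and 100% = vehicle without doxorubicin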); settings: H69AR viability with doxorubicin, CellTiter-Glo luminescence; at 10 µM; active compounds read high
[4] = growth suppression of beta-catenin knockout HCT116, pilot screen, human colon tumor cells (AID 823;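 active = cell viability at or below a set limit in both duplicate runs, the limit being the all-compound median minus 4 SD, cut at about 23% in these data, passing the limit was not always enough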;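 also: 0% = wells killed by 20 µM Hyamine and 100% = untreated DMSO cell wells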); settings: CellTiter-Glo, 60 h, at 10 µM, active compounds read low
[5] = growth suppression of PTEN-deleted HCT116, pilot screen, cell-based, HCT116 clonal line, CellTiter-Glo (AID 824;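 active = viability at or below 27.92% in each of two runs, the all-compound median minus 4 SD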;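 also: 0% = 20 µM Hyamine control and 100% = vehicle cell control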); settings: 60 h, at 10 µM, active compounds read low
[6] = inhibitors of the yeast RAM network, pilot screen, dse1pr::URA3 reporter, 5-FOA selection (AID 869;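 active = inhibition over a set limit, the all-compound mean plus 3 SD, in both replicate runs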;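 also: 0% = DMSO wells with no growth and 100% = 10 µM 1-NA-PP1 with full growth; RAM network block rescues cells from 5-FOA so hits raise OD615 growth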); settings: S. cerevisiae dse1pr::URA3 5-FOA growth, OD615, 2 d; at 10 µM; active compounds read high; strain carries analog-sensitive mutant Cbk1 kinase
[7] = RAM signaling pathway blockade in yeast – S. cerevisiae, Pdr1DBD-CYC8 efflux-inhibited sensitized strain, primary screen (AID 1298);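 also: 0% = DMSO untreated cells without growth and 100% = 10 µM 1-NA-PP1 full growth; higher means more yeast growth rescued from 5-FOA killing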; settings: S. cerevisiae cbk1-as DSE1-URA3 strain, 5-FOA growth OD615, 2 d; at 50 µM; active compounds read high

c1coc(-c2nc(-c3ccco3)c(-c3ccco3)nc2-c2ccco2)c1
inactive: growth inhibition [1] -25.2% | growth inhibition [2] -38.9% | viability increase [3] -2.54% | viability [4] 97.6% | viability [5] 86.5% | inhibition [6] 2.14% | RAM network inhibition [7] 0.57%

CC(C)Oc1ccc(C2CNC(=O)C2)cc1 (stereo not drawn)
inactive: growth inhibition [1] -1.04% | growth inhibition [2] 0.15% | viability increase [3] -0.24% | viability [4] 102% | viability [5] 103% | inhibition [6] 1.04% | RAM network inhibition [7] 0.1%

Cc1ccc2c(c1)c1cccc3c1n2CCN3CCC(N)=O
inactive: growth inhibition [1] 4.29% | growth inhibition [2] 6.53% | viability increase [3] 1.41% | viability [4] 87.4% | viability [5] 87.2% | inhibition [6] 3.32% | RAM network inhibition [7] 9.34%

O=C(O)C1CCCCN1S(=O)(=O)c1ccc(Cl)s1 (stereo not drawn)
inactive: growth inhibition [1] -2.17% | growth inhibition [2] 1.02% | viability increase [3] -1.27% | viability [4] 101% | viability [5] 97.3% | inhibition [6] 0.505% | RAM network inhibition [7] -0.42%

N=c1sccn1CC(=O)Nc1ccccc1-c1ccccc1
inactive: growth inhibition [1] -5.55% | growth inhibition [2] -3.2% | viability increase [3] -2.08% | viability [4] 94.3% | viability [5] 95.8% | inhibition [6] 2.95% | RAM network inhibition [7] 3.6%

O=C(NCc1ccc(Cl)c(Cl)c1)c1cccnc1
inactive: growth inhibition [1] -7.96% | growth inhibition [2] 4.69% | viability increase [3] -1.74% | viability [4] 99% | viability [5] 90.9% | inhibition [6] 0.58% | RAM network inhibition [7] 3.32%

C=CCOC(=O)COc1ccc2c(C)c(C)c(=O)oc2c1
inactive: growth inhibition [1] -17.9% | growth inhibition [2] -6.88% | viability increase [3] 0.26% | viability [4] 96.6% | viability [5] 95.9% | inhibition [6] 0.765% | RAM network inhibition [7] 4.38%

O=C(c1nnc(Cc2ccc(Cl)cc2)o1)N1CCOCC1
inactive: growth inhibition [1] -7.58% | growth inhibition [2] 1.76% | viability increase [3] -0.86% | viability [4] 105% | viability [5] 107% | inhibition [6] 1.23% | RAM network inhibition [7] 0.99%

Cc1csc2ncc(C(=O)Nc3ccc4c(c3)OCCO4)c(=O)n12
inactive: growth inhibition [1] -13.1% | growth inhibition [2] -17.3% | viability increase [3] -2.34% | viability [4] 102% | viability [5] 97.5% | inhibition [6] 2.96% | RAM network inhibition [7] 6.97%

COC(=O)c1ccc(NC(=O)c2cccc(OC)c2)cc1
inactive: growth inhibition [1] -1.57% | growth inhibition [2] 7.93% | viability increase [3] 1.59% | viability [4] 69.9% | viability [5] 80.7% | inhibition [6] 0.875% | RAM network inhibition [7] 8.05%

CCOC(=O)c1ccc(NCn2c(=O)oc3ccccc32)cc1
inactive: growth inhibition [1] -8.51% | growth inhibition [2] -15.7% | viability increase [3] -4.09% | viability [4] 88.5% | viability [5] 87.6% | inhibition [6] -0.385% | RAM network inhibition [7] -0.1%

CC(C)Sc1nnc(NC(=O)C2CC2)s1
inactive: growth inhibition [1] -12.6% | growth inhibition [2] -3.5% | viability increase [3] -0.09% | viability [4] 98.1% | viability [5] 102% | inhibition [6] 1.93% | RAM network inhibition [7] 3.62%

Cc1ccc(F)cc1NC(=O)c1c(-c2ccccc2)noc1C
inactive: growth inhibition [1] -10.2% | growth inhibition [2] -26.1% | viability increase [3] -2.01% | viability [4] 78.8% | viability [5] 72.9% | inhibition [6] 0.015% | RAM network inhibition [7] 2.22%

COc1cc(C(c2sc3nc(C)nn3c2O)N2CC(C)OC(C)C2)cc(OC)c1OC (stereo not drawn)
inactive: growth inhibition [1] -0.68% | growth inhibition [2] -4.15% | viability increase [3] -2.37% | viability [4] 93.6% | viability [5] 90.1% | inhibition [6] 0.73% | RAM network inhibition [7] 2.94%

CC(=O)Oc1cccc(N2C(=O)C3CC=C(Cl)CC3C2=O)c1 (stereo not drawn)
inactive: growth inhibition [1] -5.15% | growth inhibition [2] -22.9% | viability increase [3] -0.7% | viability [4] 89.6% | viability [5] 87.9% | inhibition [6] 2.81% | RAM network inhibition [7] 1.87%

Cc1c(NC(=O)C2CC=CCC2C(=O)O)c(=O)n(-c2ccccc2)n1C (stereo not drawn)
inactive: growth inhibition [1] -5.59% | growth inhibition [2] -6.86% | viability increase [3] -0.87% | viability [4] 101% | viability [5] 94.3% | inhibition [6] 1.54% | RAM network inhibition [7] 1.99%

COc1ccc(C)cc1NC(=O)c1nnn(CCc2ccccc2)c1N
inactive: growth inhibition [1] -5.25% | growth inhibition [2] -3.95% | viability increase [3] -5.29% | viability [4] 85.8% | viability [5] 81.5% | inhibition [6] 2.73% | RAM network inhibition [7] 3.9%

CCOC(=O)c1nnc2cc(-c3ccccc3)nn2c1C
inactive: growth inhibition [1] 3.76% | growth inhibition [2] 16% | viability increase [3] 0.86% | viability [4] 93.6% | viability [5] 95.3% | inhibition [6] 1.5% | RAM network inhibition [7] 0.86%

C=C(Br)Cn1c(CC(C)C)nc2ccccc21
inactive: growth inhibition [1] 13.3% | growth inhibition [2] -14.3% | viability increase [3] -4.96% | viability [4] 85.1% | viability [5] 83.7% | inhibition [6] 0.265% | RAM network inhibition [7] 4.37%

Cc1ccc2oc(=O)c3cnn(CC(=O)N4CCCCCC4)c3c2c1
inactive: growth inhibition [1] -11% | growth inhibition [2] -0.055% | viability increase [3] -3.69% | viability [4] 82.8% | viability [5] 89.1% | inhibition [6] 1.46% | RAM network inhibition [7] 2.05%

Cc1ccc(CNC(=O)c2ccc(Br)o2)cc1
inactive: growth inhibition [1] -14.5% | growth inhibition [2] -1.29% | viability increase [3] -0.67% | viability [4] 96.9% | viability [5] 98.1% | inhibition [6] 0.885% | RAM network inhibition [7] 3.41%

O=C(NC12CC3CC(CC(C3)C1)C2)c1cccnc1
inactive: growth inhibition [1] -3.12% | growth inhibition [2] 15.7% | viability increase [3] -0.51% | viability [4] 104% | viability [5] 97.7% | inhibition [6] 2.61% | RAM network inhibition [7] 3.7%

CSc1nnc(Cn2c(=O)sc3ccccc32)n1-c1ccccc1
inactive: growth inhibition [1] -2.55% | growth inhibition [2] 3.38% | viability increase [3] -0.84% | viability [4] 104% | viability [5] 102% | inhibition [6] 2.03% | RAM network inhibition [7] 2.08%

Cc1onc(-c2ccccc2)c1C(=O)Nc1ccc2c(c1)OCCO2
inactive: growth inhibition [1] -5.44% | growth inhibition [2] -6.46% | viability increase [3] -0.35% | viability [4] 96.6% | viability [5] 94.9% | inhibition [6] 2.96% | RAM network inhibition [7] 2.34%
